For assay [1], the target named is T1, Stimulator of interferon genes protein (Mus musculus) (UniProt Q3TBT3).
T1 sequence (whole entry): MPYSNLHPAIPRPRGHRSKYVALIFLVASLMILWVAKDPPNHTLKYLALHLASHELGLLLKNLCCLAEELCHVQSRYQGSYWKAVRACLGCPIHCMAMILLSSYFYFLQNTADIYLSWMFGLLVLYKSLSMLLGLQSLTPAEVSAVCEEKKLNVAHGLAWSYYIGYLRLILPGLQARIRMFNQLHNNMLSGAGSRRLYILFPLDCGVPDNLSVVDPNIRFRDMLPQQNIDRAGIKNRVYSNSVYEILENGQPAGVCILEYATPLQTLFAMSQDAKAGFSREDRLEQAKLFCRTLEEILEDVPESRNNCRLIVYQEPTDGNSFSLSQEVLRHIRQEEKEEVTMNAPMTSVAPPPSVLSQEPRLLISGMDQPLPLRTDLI
Nature of the assay: Agonist activity at STING in mouse J774 cells assessed as stimulation of IRF3 pathway measured after 20 hrs by luciferase reporter gene assay. Format: cell-based. The method in brief:
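J774-Dual reporter cells (stably carrying inducible NF-kB and IRF3 reporter constructs), 5×10^4 per well, given CDN at 1 µg/mL for 20 hours; IRF3 pathway activity read by luciferase assay.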

Assay [2] deals with Mus musculus. The assay is described as follows: Antitumor activity against mouse B16-OVA cells implanted in mouse assessed as higher number of mouse cured of tumors at 10 ug administered intratumorally on day 6, 9 and 12 post implantation. Type of assay: functional, cell-based. In outline: (§1)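 Mice (n=5 per group) implanted bilaterally with 1×10^5 B16-Ova cells; 10 µg CDN injected intratumorally into one flank only on days 6, 9 and 12 post implantation. Tumor regression followed in injected and contralateral untreated flanks; cure of both tumors recorded.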

Assay [3] deals with Mus musculus. The assay is described as follows: Antitumor activity against mouse B16-OVA cells implanted in mouse assessed as tumour regression in contralateral flank at 10 ug administered intratumorally on day 6, 9 and 12 post implantation. Format: functional, cell-based. The method in brief: as §1
Assay [4] has as its system Mus musculus. The assay is described as follows: Antitumor activity against mouse B16-OVA cells implanted in mouse assessed as tumour regression in injected flank at 10 ug administered intratumorally on day 6, 9 and 12 post implantation. Format: functional, cell-based. In outline:
as §1

SMILES strings stand for the structures. Calls of active or inactive are those of the source. The calls are words filed in the database; no cut-off is given here.

As for `Nc1ncnc2c1ncn2[C@@H]1O[C@@H]2CO[P@@](=O)(S)O[C@@H]3[C@H](O)[C@@H](CO[P@@](=O)(S)O[C@H]2[C@H]1F)O[C@H]3n1cnc2c(N)ncnc21`, the result in assay [1], in assay [2], in assay [3] and in assay [4] was Active.
As for `Nc1ncnc2c1ccn2[C@@H]1O[C@@H]2CO[P@@](=O)(S)O[C@@H]3[C@H](O)[C@@H](CO[P@@](=O)(S)O[C@H]2[C@H]1O)O[C@H]3n1cnc2c(N)ncnc21`, the outcome in assay [1], in assay [2], in assay [3] and in assay [4] was Active.
On to `Nc1nc2c(ncn2[C@@H]2O[C@@H]3COP(=O)(O)O[C@H]4[C@@H](O)[C@H](n5cnc6c(N)ncnc65)O[C@@H]4COP(=O)(O)O[C@@H]2[C@@H]3O)c(=O)[nH]1`, for which the result in assay [2], in assay [3] and in assay [4] was Active.
As to `Nc1ncnc2c1ccn2[C@@H]1O[C@@H]2CO[P@@](=O)(S)O[C@H]3[C@@H](O)[C@H](n4cnc5c(N)ncnc54)O[C@@H]3CO[P@@](=O)(S)O[C@@H]1[C@@H]2O`, the result in assay [1] was Active.
Take `Nc1ncnc2c1ccn2[C@@H]1O[C@@H]2CO[P@@](=O)(S)O[C@H]3[C@@H](O)[C@H](n4cnc5c(N)ncnc54)O[C@@H]3CO[P@](=O)(S)O[C@@H]1[C@@H]2O`: the result in assay [1] was Active.
In the case of `Nc1ncnc2c1ccn2[C@@H]1O[C@@H]2CO[P@](=O)(S)O[C@@H]3[C@H](O)[C@@H](CO[P@@](=O)(S)O[C@H]2[C@H]1O)O[C@H]3n1cnc2c(N)ncnc21`, the outcome in assay [1] was Active.
For `Nc1ncnc2c1ncn2[C@@H]1O[C@@H]2CO[P@](=O)(S)O[C@@H]3[C@H](O)[C@@H](CO[P@@](=O)(S)O[C@H]2[C@H]1F)O[C@H]3n1cnc2c(N)ncnc21`, the outcome in assay [1] was Active.

The values above are taken from ChEMBL document CHEMBL4396969, “Discovery of IACS-8803 and IACS-8779, potent agonists of stimulator of interferon genes (STING) with robust systemic antitumor efficacy” (Bioorg Med Chem Lett, 2019).
